Screening data deposited in PubChem by The Scripps Research Institute Molecular Screening Center.
Shown are actives, neighbours in structure and some others; about 2.3% of the full set was active somewhere.
PLCg1 inh = PLC-gamma1 (human) inhibition, primary screen; AID 720700; inhibition, % at 12.2 µM; P19174; purified PLC-gamma1, fluorogenic substrate, fluorescence; 0.84% of 370,000 active; in the data active = inhibition above about 9.5%
ADAM17 inh = inhibits human ADAM17 | inhibition, % at 6.95 µM | 0.83% of 370,000 active | AID 720648 | P78536 | recombinant ADAM17, EDANS/DABCYL FRET peptide cleavage;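 active = inhibition above the mean of compounds lying between control limits plus 3 SD, set per campaign, cut at about 8.5% in these data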;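 also: 0% = DMSO-only wells as the low control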
TbMetRS inhib = Trypanosoma brucei MetRS inhibition; 0.4% of 360,000 active; inhibition, % at 11.9 µM; AID 624268; purified T. brucei MetRS, ATP depletion, Kinase-Glo luminescence;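 active = inhibition above a per-plate cutoff of the control wells' mean inhibition plus 3 SD, cut at about 5.5% in these data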;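 also: 0% = DMSO wells median and 100% = median of wells with control inhibitor compound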
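Measured by: Kinase-Glo luciferase luminescence reporting remaining unconsumed ATP. Material: purified T. brucei MetRS enzyme. Doses: 11.9 µM compound single dose, 0.9% DMSO. Medium: HEPES buffer containing pyrophosphatase, BSA, spermine, DTT. Times: 15 min preincubation, 2 h reaction, all 25 °C. Reagent: methionine, ATP and bulk E. coli tRNA.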
PLCb3 inh = PLC-beta3 (human) inhibition, primary screen | Q01970 | Purified PLC-beta3, fluorogenic substrate, fluorescence | inhibition, % at 12.2 µM | 0.18% of 370,000 active | AID 720704; in the data active = inhibition above about 11%;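 also: 0% = median of compound wells on plate and 100% = full blocker control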
Target sequence (Q01970 whole entry, looked up): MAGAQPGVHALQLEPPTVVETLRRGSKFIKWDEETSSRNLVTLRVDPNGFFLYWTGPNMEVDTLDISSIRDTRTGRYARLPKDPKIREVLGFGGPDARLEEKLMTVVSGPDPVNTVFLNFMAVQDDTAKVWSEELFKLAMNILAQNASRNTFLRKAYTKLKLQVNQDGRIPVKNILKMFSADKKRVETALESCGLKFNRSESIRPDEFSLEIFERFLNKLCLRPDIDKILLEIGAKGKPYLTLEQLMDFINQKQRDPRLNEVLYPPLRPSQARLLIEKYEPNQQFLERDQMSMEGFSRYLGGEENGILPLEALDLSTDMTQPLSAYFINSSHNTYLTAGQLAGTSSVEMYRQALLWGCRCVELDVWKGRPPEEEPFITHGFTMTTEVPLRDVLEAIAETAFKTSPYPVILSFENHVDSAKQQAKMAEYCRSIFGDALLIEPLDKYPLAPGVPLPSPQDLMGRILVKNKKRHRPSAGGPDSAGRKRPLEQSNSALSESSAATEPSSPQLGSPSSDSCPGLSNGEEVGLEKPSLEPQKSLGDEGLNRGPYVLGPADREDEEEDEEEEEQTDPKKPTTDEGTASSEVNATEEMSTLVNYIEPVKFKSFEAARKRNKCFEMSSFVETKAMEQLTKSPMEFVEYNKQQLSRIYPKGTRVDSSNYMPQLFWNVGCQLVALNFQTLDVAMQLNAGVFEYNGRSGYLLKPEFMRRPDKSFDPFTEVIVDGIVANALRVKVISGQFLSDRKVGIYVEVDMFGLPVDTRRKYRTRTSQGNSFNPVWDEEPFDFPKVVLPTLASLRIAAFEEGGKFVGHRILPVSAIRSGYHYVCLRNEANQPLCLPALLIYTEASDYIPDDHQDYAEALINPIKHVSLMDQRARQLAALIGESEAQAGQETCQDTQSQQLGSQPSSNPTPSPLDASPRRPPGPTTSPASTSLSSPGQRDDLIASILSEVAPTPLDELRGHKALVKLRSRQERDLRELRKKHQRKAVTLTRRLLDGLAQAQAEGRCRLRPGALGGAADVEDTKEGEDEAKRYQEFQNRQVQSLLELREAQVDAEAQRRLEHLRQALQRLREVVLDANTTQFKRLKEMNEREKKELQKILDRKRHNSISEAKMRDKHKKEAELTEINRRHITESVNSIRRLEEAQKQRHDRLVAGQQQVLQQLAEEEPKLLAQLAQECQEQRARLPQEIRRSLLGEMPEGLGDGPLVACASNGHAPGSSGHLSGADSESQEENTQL
ADAM10 inh = ADAM10 inhibition, QFRET primary screen | inhibition, % at 7 µM | 0.62% of 370,000 active | recombinant ADAM10, EDANS/DABCYL FRET peptide cleavage, 3 h | O14672;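 active = inhibition above a per-campaign cutoff equal to the mean of compounds falling between control-based bounds plus 3 SD, cut at about 20% in these data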;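 also: 0% = DMSO wells while the 100% control is not disclosed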
Numbers without * were called inactive; i = inactive; nt = no result given; ! = repeats disagree.

SMILES | PLCg1 inh | ADAM17 inh | TbMetRS inhib | PLCb3 inh | ADAM10 inh
COCCNC(=S)N(C)[C@H]1C[C@H]2c3[nH]c4c(-c5ccccc5)cccc4c3CCN2C[C@H]1[C@H](C)O | -475 | -33 | nt | i | -144
C=CCNC(=O)CN(C(=O)Cc1cccc(OC(F)(F)F)c1)c1cccc(Br)c1 | 0 | 2 | nt | 4 | 9
O=C1CCCN2N=C(SCC(=O)Nc3nc4ccccc4s3)SC2=N1 | 10* | -3 | -1 | -3 | -2
CO[C@@H]1CN(C)C(=O)c2ccc(NC(=O)c3ccccc3F)cc2OC[C@@H](C)N(CC2CCOCC2)C[C@@H]1C | 3 | 5 | 0 | 11* | 6
COC(=O)c1ccc(=O)c2nc3/c(=C/O)c(O)cc(=O)c3[nH]c12 | 11* | 6 | 0 | 8 | 0
CS(=O)(=O)N(CC(=O)NCCSc1ccccn1)c1ccc(F)cc1 | 3 | 3 | -1 | 1 | 7
Cc1nnc(SCC(=O)Nc2cccc(Br)c2)s1 | 1 | -11 | 0 | -6 | -9
O=S(=O)(O)c1cc(O)c2c(O)c(N=Nc3cc(Cl)ccc3O)c(S(=O)(=O)O)cc2c1 | nt | nt | 18* | nt | nt
CC(=O)NNC(=S)NC(=O)c1ccc(C)cc1 | 0 | -5 | 0 | -8 | -2
c1ccc(Nc2nc(N3CCOCC3)nc(N3CCOCC3)n2)cc1 | 2 | 0 | -1 | 2 | 4
COC(=O)C1CN(Cc2ccc(C)cc2)CCS(=O)(=O)N1Cc1cn(Cc2ccc(Cl)cc2)nn1 (configuration not stated) | 3 | 3 | nt | 2 | 8
C[C@@]12C(=O)N(CC3CCCO3)CC(=O)N1[C@H]1c3cc(Cl)ccc3OC[C@@H]1[C@@H]2c1ccccc1 (some centres not stated) | 10* | 3 | 0 | 1 | 11
Cc1cc(C)c2sc(NNC(=O)c3ccc(S(=O)(=O)N4CCc5ccccc5C4)cc3)nc2c1 | -59 | 11* | 0 | -64 | 11
COc1ccc(S(=O)(=O)N2CCCCCC2)cc1C(=O)N(C)CC(=O)Nc1ccccc1Cl | -3 | 1 | 0 | -1 | 1
Cc1ccccc1S(=O)(=O)Cc1ccc(C(=O)N2CC(C)CC(C)C2)o1 (configuration not stated) | -1 | 3 | -1 | 0 | -4
Cn1cc(P(=S)(N2CCOCC2)N2CCOCC2)cc1P(=O)(N1CCOCC1)N1CCOCC1 | 18* | 1 | -1 | -4 | 2
Oc1ccc(N2CCN(C(c3cccs3)c3nnnn3CCc3ccccc3)CC2)cc1 (configuration not stated) | -1 | 2 | -1 | 0 | 21*
c1ccc(-c2noc(C3CCC3)n2)nc1 | 0 | -5 | -1 | -7 | -3
OC(c1ccccc1)(c1ccccc1)C1CCN(CCCOc2ccc(F)cc2)CC1 | 11*! | 1 | -1 | 4 | 5
Cc1ccc2c(c1)[C@H]1[C@H](CO2)[C@H](c2ccccc2)[C@]2(C)C(=O)Nc3ccc(Cl)cc3C(=O)N12 | 3 | 11* | 0 | -7 | 29*
O=C1C=CC(=Nc2ccc(F)cc2)O1 | 1 | -2 | 0 | -5 | -3
OC(c1ccccc1)(c1nc(-c2ccc3ccccc3c2)cs1)C(F)(F)F (configuration not stated) | 3 | 8 | 0 | 1 | 7
Cc1onc(-c2ccccc2)c1C(=O)Nc1ccccc1N1CCOCC1 | 13* | 5 | 0 | 2 | 16
CC(C)N(Cc1nc(-c2ccccc2)no1)S(=O)(=O)c1ccccc1 | 3 | 1 | -1 | -1 | -14
O=c1[nH]c(=S)[nH]c2c1C(c1ccc(Br)cc1)c1c([nH]c(=S)[nH]c1=O)O2 | 24* | -2 | 3 | -4 | 11
CC(Sc1nnc2n1CCCCC2)C(=O)Nc1ccc(S(N)(=O)=O)cc1 (configuration not stated) | 4 | -4 | 0 | -5 | 4
CCc1ccc(-c2nnn(CC(=O)N(C3CCCC3)C3CCS(=O)(=O)C3)n2)cc1 (configuration not stated) | 2 | 1 | 1 | -9 | -19
C=CCn1c(COc2ccc3c(c2)CCCC3)nnc1SCC(=O)Nc1cccc(SC)c1 | -2 | 16* | 0 | 0 | 31*
Cc1ccccc1NC(=O)CSc1nc(N)c(C#N)c(-c2cccs2)c1C#N | -20 | -12 | 8.1* | -32 | -70
CN(c1ccccc1)c1ccc(/C=C(\CCC(=O)O)c2nc3ccccc3s2)cc1[N+](=O)[O-] | -3 | 9.8* | 0 | -12 | 18
